Among the data in ChEMBL document CHEMBL1139503, “Varenicline: an alpha4beta2 nicotinic receptor partial agonist for smoking cessation” (J Med Chem, 2005) are Response, Ki and inhibition values, retold here.

The Ki is a measure of affinity in units of concentration, obtained from inhibition or displacement. A low value points to tighter binding. As usually defined, the inhibition is the drop in the measured response relative to a control, in per cent.

Test [1] addresses T1, Neuronal acetylcholine receptor; alpha4/beta2 (Homo sapiens) (UniProt P17787+P43681). Put plainly: Percent agonist activity relative to 10 uM (-)-nicotine at human nicotinic acetylcholine receptor alpha4-beta2 at 10 uM. The class given is functional. Put shortly: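 Electrophysiology in Xenopus oocytes expressing human α4β2 nAChR. Compound applied alone at 10 µM. Current compared with the response to 10 µM (-)-nicotine (chosen over EC50 level to limit desensitization) and expressed as percent; N = 3, SEM ≤10%.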

Test [2] deals with Neuronal acetylcholine receptor; alpha3/beta4 (Homo sapiens, UniProt P30926+P32297). The experiment in a line: Inhibition of [3H]epibatidine binding to nicotinic acetylcholine receptor alpha3-beta4 of human IMR32 cells. The class given is cell-based, IMR-32. Put shortly: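 Displacement of [3H]-epibatidine from IMR32 cell preparations; N = 3 determinations.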
Sequence of Neuronal acetylcholine receptor; alpha3/beta4 (P30926 whole entry): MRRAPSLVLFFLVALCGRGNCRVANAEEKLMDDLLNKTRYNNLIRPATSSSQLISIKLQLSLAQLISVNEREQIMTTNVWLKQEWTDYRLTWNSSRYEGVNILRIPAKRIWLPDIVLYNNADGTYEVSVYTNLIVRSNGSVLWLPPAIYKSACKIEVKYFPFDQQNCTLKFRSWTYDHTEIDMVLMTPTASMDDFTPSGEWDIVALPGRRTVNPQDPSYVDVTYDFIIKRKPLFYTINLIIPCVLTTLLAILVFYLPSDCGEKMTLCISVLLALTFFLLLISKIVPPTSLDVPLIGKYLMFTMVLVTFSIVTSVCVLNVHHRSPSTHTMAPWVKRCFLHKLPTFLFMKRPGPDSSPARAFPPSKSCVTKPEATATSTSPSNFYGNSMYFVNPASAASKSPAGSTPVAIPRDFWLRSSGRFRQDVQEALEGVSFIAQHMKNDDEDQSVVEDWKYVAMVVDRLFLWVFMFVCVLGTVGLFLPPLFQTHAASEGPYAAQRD
Sequence of Neuronal acetylcholine receptor; alpha3/beta4 (P32297 whole entry): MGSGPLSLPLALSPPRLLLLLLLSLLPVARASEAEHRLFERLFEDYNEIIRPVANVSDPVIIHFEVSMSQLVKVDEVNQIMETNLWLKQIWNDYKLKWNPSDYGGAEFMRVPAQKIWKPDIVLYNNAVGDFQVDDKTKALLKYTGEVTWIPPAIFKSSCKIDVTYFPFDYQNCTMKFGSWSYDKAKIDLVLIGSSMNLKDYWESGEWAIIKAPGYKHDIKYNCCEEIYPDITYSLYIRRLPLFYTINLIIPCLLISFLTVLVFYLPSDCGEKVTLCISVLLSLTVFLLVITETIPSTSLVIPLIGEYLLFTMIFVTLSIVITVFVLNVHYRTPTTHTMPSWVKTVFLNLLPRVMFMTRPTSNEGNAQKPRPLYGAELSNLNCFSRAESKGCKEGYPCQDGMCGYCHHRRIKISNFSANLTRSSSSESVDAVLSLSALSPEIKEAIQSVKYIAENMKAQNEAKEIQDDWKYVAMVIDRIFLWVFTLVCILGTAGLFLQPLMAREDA
For the next test, the target named is Acetylcholine receptor (Torpedo californica, UniProt P02710+P02712+P02714+P02718). The experiment in a line: Inhibition of [125I]alpha-bungarotoxin binding to nicotinic acetylcholine receptor alpha1 beta gamma delta of electroplax. The class given is protein-complex assay. Put shortly:
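Competition binding with [125I]-α-bungarotoxin on electroplax membranes; N = 3 determinations.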

Test [3] has as its target Neuronal acetylcholine receptor subunit alpha-7 (Rattus norvegicus, UniProt Q05941). The experiment in a line: Inhibition of [125I]alpha-bungarotoxin binding to nicotinic acetylcholine receptor alpha-7 subunit in rat GH4C1 cells. The class given is cell-based, GH4-C1.
The target in test [4] is Neuronal acetylcholine receptor; alpha4/beta2 (Rattus norvegicus, UniProt P09483+P12390). Put plainly: Inhibition of [3H]nicotine binding to nicotinic acetylcholine receptor alpha4-beta2 of rat cortex. In short, it runs like this:
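Radioligand displacement in rat cortex tissue; N = 3 determinations.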

For test [5], the target named is T1, Neuronal acetylcholine receptor; alpha4/beta2 (Homo sapiens). Put plainly: Percent antagonist activity against 10 uM nicotine at human nicotinic acetylcholine receptor alpha4-beta2 at 10 uM. The class given is functional.

Sequence of Neuronal acetylcholine receptor subunit alpha-7 (Q05941 whole entry): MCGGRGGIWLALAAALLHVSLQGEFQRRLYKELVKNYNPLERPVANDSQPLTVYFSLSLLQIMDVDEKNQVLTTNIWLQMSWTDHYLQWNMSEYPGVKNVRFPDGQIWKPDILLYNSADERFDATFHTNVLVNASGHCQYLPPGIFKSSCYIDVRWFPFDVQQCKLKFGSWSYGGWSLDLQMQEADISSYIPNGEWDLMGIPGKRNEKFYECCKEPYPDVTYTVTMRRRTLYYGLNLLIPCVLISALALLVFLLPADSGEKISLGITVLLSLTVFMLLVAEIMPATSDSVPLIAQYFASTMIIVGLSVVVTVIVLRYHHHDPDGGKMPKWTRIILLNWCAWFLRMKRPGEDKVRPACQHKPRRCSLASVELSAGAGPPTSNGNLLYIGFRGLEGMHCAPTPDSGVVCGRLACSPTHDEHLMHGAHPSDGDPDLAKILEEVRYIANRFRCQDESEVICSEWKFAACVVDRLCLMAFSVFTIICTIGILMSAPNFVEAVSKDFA
Sequence of Neuronal acetylcholine receptor; alpha4/beta2 (P09483 whole entry): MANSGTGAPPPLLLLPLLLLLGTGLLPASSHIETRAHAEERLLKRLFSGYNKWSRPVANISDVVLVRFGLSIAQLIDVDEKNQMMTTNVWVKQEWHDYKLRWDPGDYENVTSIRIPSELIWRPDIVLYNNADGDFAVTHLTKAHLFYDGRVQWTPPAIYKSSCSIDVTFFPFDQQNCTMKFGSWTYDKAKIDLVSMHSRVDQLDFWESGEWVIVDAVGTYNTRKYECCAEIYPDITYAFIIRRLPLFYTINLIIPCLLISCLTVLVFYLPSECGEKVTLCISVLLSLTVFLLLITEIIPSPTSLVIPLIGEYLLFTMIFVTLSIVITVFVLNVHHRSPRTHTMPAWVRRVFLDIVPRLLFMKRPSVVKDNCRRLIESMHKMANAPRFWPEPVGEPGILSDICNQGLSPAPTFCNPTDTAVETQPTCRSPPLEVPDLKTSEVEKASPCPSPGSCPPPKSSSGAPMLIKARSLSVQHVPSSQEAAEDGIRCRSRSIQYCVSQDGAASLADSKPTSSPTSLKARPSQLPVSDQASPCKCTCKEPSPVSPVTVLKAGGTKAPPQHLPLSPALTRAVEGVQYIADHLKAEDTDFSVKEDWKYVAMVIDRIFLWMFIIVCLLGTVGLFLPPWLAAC
Sequence of Neuronal acetylcholine receptor; alpha4/beta2 (P12390 whole entry): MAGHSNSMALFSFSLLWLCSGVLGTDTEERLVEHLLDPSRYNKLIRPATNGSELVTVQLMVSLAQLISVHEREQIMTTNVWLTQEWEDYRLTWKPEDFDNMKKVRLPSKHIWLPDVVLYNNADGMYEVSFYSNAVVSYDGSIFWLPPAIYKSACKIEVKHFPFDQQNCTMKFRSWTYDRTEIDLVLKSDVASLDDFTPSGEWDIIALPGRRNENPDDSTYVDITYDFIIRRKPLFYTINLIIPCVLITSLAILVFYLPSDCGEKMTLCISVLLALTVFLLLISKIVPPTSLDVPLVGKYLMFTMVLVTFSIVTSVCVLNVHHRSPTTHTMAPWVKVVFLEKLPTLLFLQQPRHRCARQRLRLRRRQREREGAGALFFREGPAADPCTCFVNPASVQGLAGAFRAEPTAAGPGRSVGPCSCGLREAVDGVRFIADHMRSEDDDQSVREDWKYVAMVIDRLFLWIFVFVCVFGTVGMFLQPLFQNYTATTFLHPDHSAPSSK
Sequence of Acetylcholine receptor (P02710 whole entry): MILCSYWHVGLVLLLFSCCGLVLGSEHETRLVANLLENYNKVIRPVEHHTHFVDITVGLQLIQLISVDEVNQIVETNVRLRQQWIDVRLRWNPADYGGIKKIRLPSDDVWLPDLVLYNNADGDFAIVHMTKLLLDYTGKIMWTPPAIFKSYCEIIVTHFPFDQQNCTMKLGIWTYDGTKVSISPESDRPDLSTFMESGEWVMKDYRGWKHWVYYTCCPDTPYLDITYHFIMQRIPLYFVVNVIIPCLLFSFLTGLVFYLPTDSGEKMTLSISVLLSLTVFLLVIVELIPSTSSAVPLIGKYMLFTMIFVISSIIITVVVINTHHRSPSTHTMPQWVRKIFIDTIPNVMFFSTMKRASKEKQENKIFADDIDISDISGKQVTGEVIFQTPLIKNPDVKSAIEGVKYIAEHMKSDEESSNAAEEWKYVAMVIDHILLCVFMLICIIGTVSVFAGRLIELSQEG
Sequence of Acetylcholine receptor (P02712 whole entry): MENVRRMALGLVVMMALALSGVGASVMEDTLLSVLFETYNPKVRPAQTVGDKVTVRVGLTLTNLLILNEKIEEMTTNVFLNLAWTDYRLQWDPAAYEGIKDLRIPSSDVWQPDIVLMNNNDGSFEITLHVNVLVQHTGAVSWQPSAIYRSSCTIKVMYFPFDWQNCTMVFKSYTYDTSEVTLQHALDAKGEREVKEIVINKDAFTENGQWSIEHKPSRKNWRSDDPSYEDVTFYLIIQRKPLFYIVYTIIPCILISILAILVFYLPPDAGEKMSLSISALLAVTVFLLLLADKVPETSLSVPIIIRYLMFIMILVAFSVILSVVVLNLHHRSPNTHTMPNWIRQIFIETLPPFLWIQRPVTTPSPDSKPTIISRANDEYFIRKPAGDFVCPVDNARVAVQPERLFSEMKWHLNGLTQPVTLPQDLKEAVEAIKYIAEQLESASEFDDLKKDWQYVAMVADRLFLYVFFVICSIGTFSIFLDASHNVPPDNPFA
Sequence of Acetylcholine receptor (P02718 whole entry): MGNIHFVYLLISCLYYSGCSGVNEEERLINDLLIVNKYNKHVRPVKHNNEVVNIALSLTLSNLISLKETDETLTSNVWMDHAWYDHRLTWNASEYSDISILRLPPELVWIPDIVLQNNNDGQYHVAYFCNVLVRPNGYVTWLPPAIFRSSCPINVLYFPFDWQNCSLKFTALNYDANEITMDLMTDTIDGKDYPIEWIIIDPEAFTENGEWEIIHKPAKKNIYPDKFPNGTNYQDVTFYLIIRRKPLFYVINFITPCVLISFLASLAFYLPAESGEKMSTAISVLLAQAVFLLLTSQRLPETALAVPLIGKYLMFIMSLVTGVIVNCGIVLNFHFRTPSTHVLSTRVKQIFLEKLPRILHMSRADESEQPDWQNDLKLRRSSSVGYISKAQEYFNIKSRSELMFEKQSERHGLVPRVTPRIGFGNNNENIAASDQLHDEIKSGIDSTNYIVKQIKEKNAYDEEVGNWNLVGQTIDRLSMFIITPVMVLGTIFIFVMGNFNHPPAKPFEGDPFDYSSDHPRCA
Sequence of Acetylcholine receptor (P02714 whole entry): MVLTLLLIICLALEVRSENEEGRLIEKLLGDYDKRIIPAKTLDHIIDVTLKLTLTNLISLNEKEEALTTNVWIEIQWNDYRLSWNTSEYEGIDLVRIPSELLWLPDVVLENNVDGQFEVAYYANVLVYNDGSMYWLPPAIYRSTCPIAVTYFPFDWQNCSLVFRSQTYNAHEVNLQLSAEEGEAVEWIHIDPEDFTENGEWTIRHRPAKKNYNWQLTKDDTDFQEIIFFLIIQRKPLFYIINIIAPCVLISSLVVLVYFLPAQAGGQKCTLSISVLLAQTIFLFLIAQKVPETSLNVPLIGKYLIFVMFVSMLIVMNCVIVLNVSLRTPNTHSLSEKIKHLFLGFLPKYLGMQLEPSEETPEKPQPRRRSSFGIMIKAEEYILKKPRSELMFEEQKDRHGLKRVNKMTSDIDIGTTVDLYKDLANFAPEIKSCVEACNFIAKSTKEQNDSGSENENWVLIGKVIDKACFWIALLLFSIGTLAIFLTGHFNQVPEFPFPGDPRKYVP

`c1ccc2c(c1)C1CNCC2C1` gave a Response in test [1] of 0%. Further, the inhibition constant (Ki) in test [2] was 2850 nM; at Acetylcholine receptor, 370 nM; in test [3], more than 5 µM; in test [4], 20 nM. Further, the inhibition in test [5] was 35%.

In turn, `c1cnc2cc3c(cc2n1)[C@@H]1CNC[C@H]3C1` showed a Response in test [1] of 68%. The inhibitory constant (Ki) was determined as 3540 nM at Acetylcholine receptor, 0.322 µM in test [3] and 0.06 nM in test [4]. The same compound returned an inhibition in test [5] of 34%.

For `O=[N+]([O-])c1ccc2c(c1)C1CNCC2C1` (racemic), the Response in test [1] came out at 65%. Moreover, the inhibition constant (Ki) in test [2] came to 210 nM; on Acetylcholine receptor, 690 nM; in test [3] it was 7.34 µM; in test [4] it was 0.75 nM. For the same compound, the inhibition in test [5] was determined as 20%.

The compound `O=c1cccc2n1C[C@@H]1CNC[C@H]2C1` (single isomer, unassigned) [CYTISINICLINE] registered a Response in test [1] of 56%. Further, the Ki was 840 nM in test [2], 250 nM at Acetylcholine receptor, 4.2 µM in test [3] and 0.17 nM in test [4]. This compound yielded an inhibition in test [5] of 30%.

Consider `CN1CCC[C@H]1c1cccnc1` [NICOTINE], for which, in test [1], the Response is 100%. For the same compound, the Ki on Acetylcholine receptor amounted to 6270 nM.
